What was measured:
Format in all cases: functional, Urine
[1] = test system: Escherichia coli; experiment: Antimicrobial activity against Escherichia coli 1780063 B-A isolated from patient with pyelonephritis assessed as >3-log reduction in urinary bacterial titer after 8 hrs
How it was run: (§1)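 Urine was collected before dosing and on day 3 of i.v. therapy (steady state), in 4-h intervals from infusion start (0–4 to 20–24 h), stored at −80°C and sterile filtered. It was serially diluted twofold (1:0 to 1:131,072) in the patient's drug-free pre-dose urine. Microdilution used an inoculum of 1.0 x 10^6–9.5 x 10^6 CFU/ml, incubated 18 h at 37°C, then subcultured 24 h on blood agar. The endpoint was >99.9% kill, reported as reciprocal titer.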

[2] = test system: Escherichia coli; experiment: Antimicrobial activity against Escherichia coli 1949826 B-L isolated from patient with pyelonephritis assessed as >3-log reduction in urinary bacterial titer after 12 hrs
How it was run: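 Patient urine was collected on day 3 of i.v. therapy (steady state) over 4-h intervals after infusion start, stored at –80°C, and sterile filtered. It was twofold serially diluted (1:0 to 1:131,072) in the patient's own pre-dose drug-free urine, inoculated to 1.0 x 10^6–9.5 x 10^6 CFU/ml, and incubated for 18 h at 37°C. Subcultures were grown on blood agar for 24 h. The UBT is the reciprocal of the highest dilution giving >99.9% kill.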

[3] = test system: Escherichia coli; experiment: Antimicrobial activity against Escherichia coli 1821385 B-C isolated from patient with pyelonephritis assessed as >3-log reduction in urinary bacterial titer after 12 hrs
How it was run: (§2)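 Urine was collected on day 3 of i.v. therapy (steady state) over 4-h intervals from infusion start (0–4 to 20–24 h), stored at –80°C and sterile filtered. It was serially diluted twofold (1:0 up to 1:131,072) in the patient's own pre-dose drug-free urine. Microdilution used a final inoculum of 1.0 x 10^6 to 9.5 x 10^6 CFU/ml, incubated 18 h at 37°C in air. 10 µl was subcultured onto 5% blood Columbia agar for 24 h at 37°C. The bactericidal endpoint was >99.9% (>3-log) kill, reported as a reciprocal titer.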

[4] = test system: Escherichia coli; experiment: Antimicrobial activity against Escherichia coli 1889645 B-I isolated from patient with pyelonephritis assessed as >3-log reduction in urinary bacterial titer after 8 hrs; how it was run: as §2
[5] = test system: Staphylococcus haemolyticus; experiment: Antimicrobial activity against Staphylococcus haemolyticus 1949819 B-M isolated from patient with pyelonephritis assessed as >3-log reduction in urinary bacterial titer after 8 hrs
[6] = test system: Escherichia coli; experiment: Antimicrobial activity against Escherichia coli 1780063 B-A isolated from patient with pyelonephritis assessed as >3-log reduction in urinary bacterial titer after 12 hrs; how it was run: as §1
[7] = test system: Pseudomonas aeruginosa; experiment: Antimicrobial activity against Pseudomonas aeruginosa 2062713 B-Q isolated from patient with pyelonephritis assessed as >3-log reduction in urinary bacterial titer after 8 hrs
[8] = test system: Escherichia coli; experiment: Antimicrobial activity against Escherichia coli 1821386 B-D isolated from patient with pyelonephritis assessed as >3-log reduction in urinary bacterial titer after 4 hrs; how it was run: as §2
[9] = test system: Escherichia coli; experiment: Antimicrobial activity against Escherichia coli 1655646 A-Y isolated from patient with pyelonephritis assessed as >3-log reduction in urinary bacterial titer after 16 hrs; how it was run: as §1
[10] = test system: Enterococcus faecalis; experiment: Antimicrobial activity against Enterococcus faecalis 2297262-10 B-V isolated from patient with pyelonephritis assessed as >3-log reduction in urinary bacterial titer after 8 hrs; how it was run: as §1
[11] = test system: Escherichia coli; experiment: Antimicrobial activity against Escherichia coli 1889647 B-H isolated from patient with pyelonephritis assessed as >3-log reduction in urinary bacterial titer after 4 hrs; how it was run: as §2
[12] = test system: Escherichia coli; experiment: Antimicrobial activity against Escherichia coli 1655646 A-Y isolated from patient with pyelonephritis assessed as >3-log reduction in urinary bacterial titer after 24 hrs; how it was run: as §1
[13] = test system: Escherichia coli; experiment: Antimicrobial activity against Escherichia coli 1889647 B-H isolated from patient with pyelonephritis assessed as >3-log reduction in urinary bacterial titer after 12 hrs; how it was run: as §2
[14] = test system: Escherichia coli; experiment: Antimicrobial activity against Escherichia coli 1780064 A-X isolated from patient with pyelonephritis assessed as >3-log reduction in urinary bacterial titer after 8 hrs; how it was run: as §2
[15] = test system: Staphylococcus aureus; experiment: Antimicrobial activity against Staphylococcus aureus 2215767-9 B-S isolated from patient with pyelonephritis assessed as >3-log reduction in urinary bacterial titer after 8 hrs
[16] = test system: Enterococcus faecalis; experiment: Antimicrobial activity against Enterococcus faecalis 2297262-10 B-V isolated from patient with pyelonephritis assessed as >3-log reduction in urinary bacterial titer after 4 hrs; how it was run: as §1
[17] = test system: Pseudomonas aeruginosa; experiment: Antimicrobial activity against Pseudomonas aeruginosa 1821383 B-E isolated from patient with pyelonephritis assessed as >3-log reduction in urinary bacterial titer after 12 hrs
[18] = test system: Enterococcus faecalis; experiment: Antimicrobial activity against Enterococcus faecalis 2215767-10 B-S isolated from patient with pyelonephritis assessed as >3-log reduction in urinary bacterial titer after 12 hrs; how it was run: as §1

Structure (SMILES) | urinary bactericidal titer [1] | urinary bactericidal titer [2] | urinary bactericidal titer [3] | urinary bactericidal titer [4] | urinary bactericidal titer [5] | urinary bactericidal titer [6] | urinary bactericidal titer [7] | urinary bactericidal titer [8] | urinary bactericidal titer [9] | urinary bactericidal titer [10] | urinary bactericidal titer [11] | urinary bactericidal titer [12] | urinary bactericidal titer [13] | urinary bactericidal titer [14] | urinary bactericidal titer [15] | Time [16] | urinary bactericidal titer [17] | urinary bactericidal titer [18]
C[C@@H](O)[C@H]1C(=O)N2C(C(=O)O)=C(S[C@@H]3CN[C@H](CNS(N)(=O)=O)C3)[C@H](C)[C@H]12 [DORIPENEM] | 1024 reciprocal titer | 131000 reciprocal titer | 32800 reciprocal titer | 32800 reciprocal titer | 128 reciprocal titer | 4096 reciprocal titer |  |  |  |  |  |  |  |  |  |  |  | 
C[C@H]1COc2c(N3CCN(C)CC3)c(F)cc3c(=O)c(C(=O)O)cn1c23.C[C@H]1COc2c(N3CCN(C)CC3)c(F)cc3c(=O)c(C(=O)O)cn1c23.O [LEVOFLOXACIN] |  |  |  |  |  |  | 4 reciprocal titer | 2048 reciprocal titer | 1024 reciprocal titer | 0 reciprocal titer | 2048 reciprocal titer | 256 reciprocal titer | 512 reciprocal titer | 512 reciprocal titer | 0 reciprocal titer | 0 h | 128 reciprocal titer | 1 reciprocal titer
